Results: paper PMC3561764 (Nature, 2007)
One block for each molecule: values may come before it. No end group written: not given here.

Key:
[1] = system: EGFR kinase domain attached to lipid vesicles; test: vesicle-based kinase assay; format: biochemical; settings: wild type kinase 3.5 μM, substrate peptide 1 mM, Fig. 2c
Outline: (§1)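 Wild-type EGFR kinase domain assayed either free in solution at 14 μM, or tethered to lipid vesicles at 3.5 μM. Vesicle tethering raises the local kinase concentration and promotes asymmetric dimer formation. Substrate peptide was held at 1 mM in all runs. Activity is reported as initial velocity normalised by kinase concentration.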

[2] = system: EGFR kinase domain K799E mutant; test: interaction with K799E mutant kinase domain; format: binding; settings: Supplemental Figure 5
EGFR kinase domain = test: crystal structures of EGFR kinase domain/Mig6 peptide complexes; format: binding; settings: 25-residue epitope, residues 337–361
EGFR [3] = settings: mouse skin; ref [8]; cited from earlier work
EGFR [4] = settings: ref [3],[5],[12]; cited from earlier work
[5] = molecular target: wild type EGFR kinase domain (Homo sapiens, UniProt P00533); test: kinase assay in solution, wild type; format: biochemical; settings: kinase 14 μM, substrate peptide 1 mM, Fig. 3b
Outline: as §1

[6] = molecular target: EGFR kinase domain, wild type (UniProt P00533 696-1022); test: fluorescence polarisation

inhibition of the kinase domain attached to lipid vesicles, in words [1]: much less potent
Molecule: 25-residue peptide: 25-residue peptide (residues 340–364), which lacks 3 residues in the N-terminal portion of Mig6^segment 1

Molecule: Mig6^segment 1: 25-residue epitope of Mig6 sufficient for binding to the EGFR kinase domain (residues 337–361)
effect of K799E kinase mutation on interaction with Mig6^segment 1 [2]: does not affect the conformation of the kinase domain or its interaction
binding to the EGFR kinase domain (crystal structures) (EGFR kinase domain): sufficient for binding to the EGFR kinase domain

B1: Mitogen-induced gene 6 (protein, UniProt Q9UJM3 1-462, looked up)
chain: MSIAGVAAQEIRVPLKTGFLHNGRAMGNMRKTYWSSRSEFKNNFLNIDPITMAYSLNSSAQERLIPLGHASKSAPMNGHCFAENGPSQKSSLPPLLIPPSENLGPHEEDQVVCGFKKLTVNGVCASTPPLTPIKNSPSLFPCAPLCERGSRPLPPLPISEALSLDDTDCEVEFLTSSDTDFLLEDSTLSDFKYDVPGRRSFRGCGQINYAYFDTPAVSAADLSYVSDQNGGVPDPNPPPPQTHRRLRRSHSGPAGSFNKPAIRISNCCIHRASPNSDEDKPEVPPRVPIPPRPVKPDYRRWSAEVTSSTYSDEDRPPKVPPREPLSPSNSRTPSPKSLPSYLNGVMPPTQSFAPDPKYVSSKALQRQNSEGSASKVPCILPIIENGKKVSSTHYYLLPERPPYLDKYEKFFREAEETNGGAQIQPLPADCGISSATEKPDSKTKMDLGGHVKRKHLSYVVSP
modifications: full-length C-terminal Myc tag
inhibition of EGFR-mediated signals (EGFR [3]): inhibits EGFR-mediated signals in mouse skin
binding to activated EGFR compared with unliganded receptor (EGFR [4]): bind more tightly to activated EGFR than to the unliganded receptor

inhibition of basal activity of wild type kinase domain in solution, in words [5]: does not show any inhibition
B2: Mig6^segment 1–2 (Y358A) (peptide, UniProt Q9UJM3 336-412, looked up, variant M346L Y358A)
chain: KSLPSYLNGVLPPTQSFAPDPKAVSSKALQRQNSEGSASKVPCILPIIENGKKVSSTHYYLLPERPPYLDKYEKFFR

binding result [6]: binds
Molecule: SPKSLPSYLNGVLPPTQSFAPDPKYVSSKA (peptide, UniProt Q9UJM3 334-363, looked up, also: fluorescein label, position not given here) [30-residue fluorescein-labeled Mig6 peptide (residues 334–363) M346L]
